Compound activity as filed in PubChem.
GSTO1 inh – blocks human GSTO1 in RBBP9 counter-screen | P78417 | recombinant GSTO1, activity-based probe fluorescence polarization | inhibition, % at 5.96 µM | hit rate 1.1% among 300,000;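 active = inhibition above the campaign mean inhibition plus 3 SD, cut at about 35% in these data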;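 note: 0% = GSTO1-1 with DMSO and 100% = wells lacking GSTO1-1 enzyme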
Apaf-1 inh – blocks human Apaf-1 apoptosome activity; O14727; reconstituted apoptosome caspase-3 activity, DEVD-Rh110 fluorescence; inhibition, % at 20 µM; hit rate 0.71% among 330,000; AID 489030; active = inhibition of at least 40% at 20 µM;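 note: plate controls were DMSO wells for no effect and DEVD-CHO caspase inhibitor wells for full effect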
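Material: biochemical Apaf-1 apoptosome reconstitution. Medium: Hepes buffer, pH 7.5. Also added: cytochrome c activation, bis-DEVD rhodamine 110 substrate. Timing: 30 min compound preincubation, 50 min activation, room temperature. Measured by: rhodamine 110 fluorescence at Ex 480/Em 540 nm.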
Rin1-Abl PPI inh – human Rin1-Abl interaction inhibition | P00519+Q13671 | TR-FRET Rin1/Abl binding, biochemical | inhibition, % at 7.35 µM | hit rate 0.4% among 360,000; in the data active = inhibition above about 5%, passing the limit was not always enough
UBC9 SUMO inh – inhibitors of human SUMOylation (UBC9). inhibition, % at 35 µM. HTRF SUMOylation assay, SAE1/SAE2 + UBC9, in vitro. hit rate 0.36% among 290,000. AID 2006; in the data active = inhibition above about 50%, passing the limit was not always enough
UBC13 inh – blocks human UBC13 polyubiquitin chain formation | P61088 | hit rate 0.47% among 330,000 | inhibition, % at 20 µM | TR-FRET; in the data active = inhibition above about 45%, passing the limit was not always enough
PAD4 FP inh – inhibitors of human PAD4. AID 485272. inhibition, % at 6.36 µM. Q9UM07. hit rate 0.41% among 330,000. recombinant PAD4, RCA probe fluorescence polarization;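 active = percent inhibition above a cutoff equal to the mean of all tested compounds plus 3 SD, cut at about 15% in these data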;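 note: 0% = PAD4 with RCA probe and DMSO and 100% = probe without PAD4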
Target sequence (Q9UM07 whole entry, looked up): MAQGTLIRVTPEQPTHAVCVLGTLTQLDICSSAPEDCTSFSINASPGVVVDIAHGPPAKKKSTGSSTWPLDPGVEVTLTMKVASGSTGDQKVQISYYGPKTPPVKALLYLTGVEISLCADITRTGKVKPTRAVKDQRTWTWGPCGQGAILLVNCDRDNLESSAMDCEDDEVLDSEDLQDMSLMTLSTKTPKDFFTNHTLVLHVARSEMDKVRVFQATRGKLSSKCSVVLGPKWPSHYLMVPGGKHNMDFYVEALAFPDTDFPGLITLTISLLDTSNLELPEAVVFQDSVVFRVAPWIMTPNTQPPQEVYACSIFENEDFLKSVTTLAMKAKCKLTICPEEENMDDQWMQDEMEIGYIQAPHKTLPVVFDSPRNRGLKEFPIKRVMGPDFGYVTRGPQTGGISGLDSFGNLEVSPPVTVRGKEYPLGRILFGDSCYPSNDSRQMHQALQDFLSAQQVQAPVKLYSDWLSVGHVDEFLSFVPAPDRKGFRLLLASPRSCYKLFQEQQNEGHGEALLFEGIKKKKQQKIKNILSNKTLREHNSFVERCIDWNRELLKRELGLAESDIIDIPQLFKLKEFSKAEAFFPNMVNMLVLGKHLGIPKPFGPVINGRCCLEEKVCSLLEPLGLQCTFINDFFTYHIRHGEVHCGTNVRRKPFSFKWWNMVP
GSTO1 inh conf – GSTO1 (human) inhibition, confirmation; shares compounds with GSTO1 inh; recombinant GSTO1, probe fluorescence polarization; inhibition, % at 5.96 µM; hit rate 54% among 2,400;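 active = inhibition above the primary screen's cutoff, its mean inhibition plus 3 SD, cut at about 35% in these data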;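 note: loss of polarization as inhibitors block binding of rhodamine sulfonate ester activity probe; 0% = GSTO1 with DMSO and 100% = wells lacking GSTO1 enzyme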
GSTO1 ABPP inh – inhibitors of recombinant human GSTO1 | shares compounds with GSTO1 inh | gel ABPP SE-Rh probe fluorescence | inhibition, % at 1 µM | hit rate 30% among 130;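 active = inhibition of the enzyme GSTO1 above about 75%, limit read from the data; inactive = inhibition below that limit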
PAD4 confirm – PAD4 (human) inhibition, confirmed; recombinant PAD4, RCA probe fluorescence polarization; AID 488796; inhibition, % at 6.36 µM; shares compounds with PAD4 FP inh; hit rate 28% among 1,200;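 active = mean inhibition across replicates above the hit cutoff set by the earlier primary screen, cut at about 15% in these data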;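 note: inhibitors block active-site labeling by the probe so polarization falls; 0% = PAD4 with probe and DMSO and 100% = probe without PAD4 enzyme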
* marks the source's active call; other numbers are inactive results; i = inactive; ? = inconclusive; nt = no result shown; + = active, no number. Most compounds without a hit are left out; they make up all but 2.2% or so of the library.

SMILES	GSTO1 inh	Apaf-1 inh	Rin1-Abl PPI inh	UBC9 SUMO inh	UBC13 inh	PAD4 FP inh	GSTO1 inh conf	PAD4 confirm	others
Cc1c(Cl)c([N+](=O)[O-])nn1CCCC(=O)Nc1cccc(Cl)c1	3	9	4	-9	7	1	nt	nt
O=C(CSc1nncc2ccccc12)N1CCCCC1	3	6	-3	8	4	17*	nt	4
COc1ccc(-c2cc(C(=O)N/N=C(\C)c3cccnc3)c3cc(C)ccc3n2)cc1OC	-1	7	-4	7	-4	0	nt	nt
COC(=O)c1ccc(Cc2ccc(C(=O)OC)o2)o1	-2	-4	-3	31	4	2	nt	nt
CC(C)NC(=S)NC(c1ccccc1)(c1ccccc1)c1ccccc1	3	5	-2	-1	8	0	nt	nt
COc1ccccc1C(CNC(=O)CNC(=O)c1ccc(Cl)c(Cl)c1)N1CCCC1 (centres undefined)	nt	-29	4	nt	8	1	nt	nt
Cc1oc2cc(O)ccc2c(=O)c1-c1nncn1-c1ccccc1	7	2	-2	18	3	18*	nt	16*
Cn1c(=O)cc2c3c(c(N4CCCCC4)ccc31)C(=O)c1ccccc1-2	39*	7	-11	11	-157	70*	24	37*
COc1cccc(C(O)c2nc(-c3cccc(C#N)c3)cs2)c1 (centres undefined)	nt	nt	-1	nt	nt	nt	nt	nt
O=C(OCC(=O)N1CCN(S(=O)(=O)c2ccc(Cl)cc2)CC1)C1CC1	nt	0	3	nt	-4	3	nt	nt
Cc1cc(C)c(NS(=O)(=O)c2ccccc2)c(C)c1	nt	nt	3	nt	nt	nt	nt	nt
COc1ccccc1-c1nc(C(=O)NCC2CCCO2)cc2c1[nH]c1ccccc12 (centres undefined)	-17	-1	0	20	1	37*	nt	33*
COc1ccc(CN2CCNC(=O)C2CC(=O)NCCc2nc(C)c(C)s2)cc1C (centres undefined)	2	9	-1	-7	9	5	nt	nt
Nc1nc(-c2cccs2)cs1	67*	-7	2	-19	8	19*	13	5
CCCNC1=C(N(C(C)=O)c2cccc(F)c2)C(=O)c2ccccc2C1=O	55*	nt	-6	14	nt	18*	41*	-5
COc1ccc(OC)c(-c2c3cc(O)c(=O)cc-3oc3cc(O)c(O)cc23)c1	50*	nt	55*	?	nt	55*	73*	+
CCN1c2ccccc2N(C)C1(C)c1ccccc1 (centres undefined)	55*	nt	-6	-4	nt	20*	37*	-17
COc1ccccc1N(CC(=O)Nc1ccc(Br)cc1F)S(=O)(=O)c1cccs1	nt	21	-2	nt	-6	nt	nt	nt
Cc1ccc(S(=O)(=O)CCSc2cccc(C(=O)Nc3ccccc3C(=O)O)c2)cc1	-42	-4	0	-4	-10	19*	nt	36*
CC(=O)n1cc(N(C(=O)CCl)c2ccc(Cl)cc2)c2ccccc21	82*	13	2	12	10	20*	84*	51*	GSTO1 ABPP inh=82*
COc1ccccc1N1C(=O)c2ccccc2NC1c1ccncc1 (centres undefined)	-9	-2	-1	-2	8	-5	nt	nt
CCN(CC)C(=O)C1c2ccccc2Oc2ccccc21	44*	-3	1	19	-5	80*	9	7
Cc1ccc([N+](=O)[O-])cc1NC(=O)CSc1nncc2ccccc12	14	-5	3	6	-8	-1	nt	nt
CC(=O)Oc1ccc2c(c1)Oc1cc(OC(C)=O)ccc1C21OC(=O)c2ccccc21	72*	-259	-26	-10	i	99*	84*	128*
O=S(=O)(Nc1ccc(O)c2ccccc12)c1cccs1	64*	52*	0	81	-14	21*	16	-5
SMILES	GSTO1 inh	Apaf-1 inh	Rin1-Abl PPI inh	UBC9 SUMO inh	UBC13 inh	PAD4 FP inh	GSTO1 inh conf	PAD4 confirm	others
CC(=O)N(C)C[C@@H]1Oc2ncc(C#Cc3ccc(F)cc3)cc2C(=O)N([C@@H](C)CO)C[C@H]1C	nt	nt	-2	nt	nt	nt	nt	nt
CN1CCN(c2ccc(CNC(=O)C3(C)Cc4c(-c5ccc(C(N)=O)cc5)ccnc4O3)cc2)CC1 (centres undefined)	nt	nt	6	nt	nt	nt	nt	nt
CCc1ccc(S(=O)(=O)/N=C2/C=C(Sc3ncn[nH]3)C(=O)c3ccccc32)cc1	83*	nt	3	92*	nt	37*	89*	22*
O=C1C=C(O)c2cccc(O)c2C1=O	43*	44*	-3	72	-83	16*	40*	4
O=C(Nc1cccc(NC(=O)c2ccco2)n1)c1ccco1	-1	-2	0	19	-6	2	nt	nt
CCOc1cc(/C=N/NC(=O)c2cc(C)n(-c3ccc(F)cc3)c2C)ccc1O	23	-22	-1	9	23	0	nt	nt
COc1ccc(NC(=O)c2c(C)noc2C)cc1S(=O)(=O)N1CCCCC1	nt	nt	2	nt	nt	nt	nt	nt
O=c1c(-c2ccc(Cl)cc2)coc2c(CN3CCOCC3)c(O)ccc12	-5	5	1	38	3	-5	nt	nt
CCOc1ccc(NC(=O)COC(=O)COc2cccc3c2OC(C)(C)C3)cc1	15	5	-1	8	-1	-6	nt	nt
COc1ccc(-n2nnnc2C(c2cc3ccccc3o2)N2CCN(C/C=C/c3ccccc3)CC2)cc1 (centres undefined)	nt	nt	-2	nt	nt	nt	nt	nt
CCc1nc2ccc(C(=O)NCCc3ccc(OC)c(OC)c3)cc2nc1CC	-1	-1	-3	5	-2	0	nt	nt
CN(C)c1ccc(C=Nc2ccc(N(C)C)cc2)cc1	78*	39	-3	-68	-27	32*	6	-4
O=C(OCn1ncc(Cl)c(Cl)c1=O)c1ccccc1Cl	48*	nt	-2	-128	nt	28*	33	29*
COc1ccc(-c2ccc3c(c2)C2CC3CCN2Cc2ccc(OC(F)(F)F)cc2)cc1 (centres undefined)	nt	nt	-4	nt	nt	nt	nt	nt
Cc1cc(C(=O)CSc2nc(N)cc(=O)[nH]2)c(C)n1CC1CCCO1 (centres undefined)	nt	4	0	nt	-3	28*	nt	15*
CN(C(=S)Nc1cccnc1)c1ccc(O)cc1	83*	nt	-1	64	nt	31*	5	0
CC1=NN(c2ccccc2)C(=O)C1C=Nc1ccc(N(C)C)cc1 (centres undefined)	63*	38	5	6	-21	51*	nt	1
O=S(=O)(Nc1cc(Sc2cccc3cccnc23)c(O)c2ccccc12)c1ccc(F)cc1	57*	nt	nt	67*	nt	29*	25	3
Cc1ccc(S(=O)(=O)Nc2ccccn2)c(C)c1	nt	nt	1	nt	nt	nt	nt	nt
COc1cc(C(C[N+](=O)[O-])c2c(C)cc3ccccn23)ccc1O (centres undefined)	39*	10	1	18	-16	60*	7	-3
CCCCNc1c2c3c(cccc3n(C)c1=O)C(=O)c1ccccc1-2	44*	9	-27	25	-92	90*	34	81*
COc1ccc(-c2cc(-c3ccccc3)c(C#N)c(S(C)(=O)=O)n2)cc1	-13	31	-1	21	38	1	nt	nt
